The target in assay [1] is Trypanothione reductase (Trypanosoma cruzi) (UniProt P28593). The experiment in a line: (§1) Inhibitory constant against recombinant Trypanosoma cruzi trypanothione reductase was determined photometrically at 25 degree C in TR assay buffer (40 mM Hepes, 1 mM EDTA, pH 7.5). In outline:
(§2)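 Spectrophotometric TR assay at 25 °C, 40 mM Hepes, 1 mM EDTA, pH 7.5; 100 μM NADPH, 10–15 mU TR; reaction started with TS2, A340 decrease followed. TS2 varied at several fixed inhibitor concentrations (e.g. 5, 10, 20 μM); Ki from slopes and x-axis intercepts of Lineweaver–Burk plots, Dixon plots also used; data at least in duplicate.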

In assay [2] the target is T1, Trypanothione reductase (Trypanosoma cruzi, UniProt P28593). The assay is described as §1. In outline:
as §2

Assay [3] deals with Trypanothione reductase (Trypanosoma cruzi) (UniProt P28593). The experiment in a line: Inhibitory activity (100 uM) against recombinant Trypanosoma cruzi trypanothione reductase was determined in presence of Trypanothione disulfide (40 uM). The gist of the method: (§3)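 Recombinant T. cruzi TR, 10–15 mU, in 40 mM Hepes, 1 mM EDTA, pH 7.5, 25 °C, 100 μM NADPH; activity at fixed TS2 (40 or 110 μM) without and with 100 μM inhibitor; TS2 starts reaction, A340 decrease monitored; DMSO controls where needed. Inhibitor stocks 4 mM in DMSO or water.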
Chain of Trypanothione reductase (Trypanosoma cruzi) (P28593 whole entry, looked up): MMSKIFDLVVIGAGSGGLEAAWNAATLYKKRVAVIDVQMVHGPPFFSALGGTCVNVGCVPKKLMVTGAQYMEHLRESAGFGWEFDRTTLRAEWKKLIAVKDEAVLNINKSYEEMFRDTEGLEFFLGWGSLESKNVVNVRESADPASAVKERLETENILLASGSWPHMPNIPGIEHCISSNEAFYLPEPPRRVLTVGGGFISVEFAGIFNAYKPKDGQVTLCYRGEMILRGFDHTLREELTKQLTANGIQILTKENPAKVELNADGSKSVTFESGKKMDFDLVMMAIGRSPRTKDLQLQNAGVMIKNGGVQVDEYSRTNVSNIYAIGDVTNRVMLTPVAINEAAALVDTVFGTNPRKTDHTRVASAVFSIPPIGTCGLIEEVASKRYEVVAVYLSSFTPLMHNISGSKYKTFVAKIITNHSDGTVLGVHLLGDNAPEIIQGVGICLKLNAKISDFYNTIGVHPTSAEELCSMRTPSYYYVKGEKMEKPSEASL

The target is the same in assay [4]. The assay can be described thus: Inhibitory activity (100 uM) against recombinant Trypanosoma cruzi trypanothione reductase was determined in presence of Trypanothione disulfide (110 uM). The gist of the method: as §3
In assay [5] the target is T2, Glutathione reductase, mitochondrial (Homo sapiens) (UniProt P00390).
T2 sequence (whole entry): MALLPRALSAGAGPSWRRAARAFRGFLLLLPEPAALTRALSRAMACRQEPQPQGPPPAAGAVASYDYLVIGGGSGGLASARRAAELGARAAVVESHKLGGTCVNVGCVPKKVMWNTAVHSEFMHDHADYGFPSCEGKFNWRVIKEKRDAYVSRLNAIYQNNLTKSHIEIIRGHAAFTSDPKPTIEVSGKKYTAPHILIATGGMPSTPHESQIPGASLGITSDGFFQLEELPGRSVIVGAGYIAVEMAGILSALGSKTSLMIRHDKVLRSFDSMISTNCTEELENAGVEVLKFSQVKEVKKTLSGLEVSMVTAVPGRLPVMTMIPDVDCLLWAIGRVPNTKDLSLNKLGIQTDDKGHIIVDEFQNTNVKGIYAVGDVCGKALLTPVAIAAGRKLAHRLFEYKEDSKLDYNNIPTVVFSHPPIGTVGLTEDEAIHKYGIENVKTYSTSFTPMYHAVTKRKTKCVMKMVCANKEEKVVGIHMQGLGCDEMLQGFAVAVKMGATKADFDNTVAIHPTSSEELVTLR
The experiment in a line: Percent inhibition of human glutathione reductase at 100 uM relative to 100 uM GSSG.

Assay [6] deals with T3, Glutathione reductase, mitochondrial (Homo sapiens, UniProt P00390).
T3 sequence (P00390 whole entry): T2 sequence (whole entry)
The assay can be described thus: (§4) Inhibitory constant against human glutathione reductase. In outline:
(§5)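 Human GR kinetics in phosphate/KCl/EDTA buffer pH 6.9 at 25 °C, 100 μM NADPH, 5–10 mU GR; GSSG varied (40–1000 μM) at two fixed inhibitor levels, 120 and 240 μM; DMSO controls.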

Assay [7] addresses T2, Glutathione reductase, mitochondrial (Homo sapiens). The assay is described as §4. In outline:
as §5

The target is the same in assay [8]. The experiment in a line: Inhibitory activity against human Glutathione reductase relative to GSSG (100 uM).
Assay [9] concerns the target T1, Trypanothione reductase. The experiment in a line: Competitive inhibitory constant against recombinant Trypanosoma cruzi trypanothione reductase was determined photometrically at 25 degree C in TR assay buffer (40 mM Hepes, 1 mM EDTA, pH 7.5). In outline: as §2

In general, Ki refers to the equilibrium dissociation constant of an inhibitor or competing ligand from its target. The inhibition is the relative decrease from the control value, in per cent.

Each structure is given as a SMILES string.

T1 sequence (P28593 whole entry): as the sequence (P28593 whole entry, looked up) above

As to `COc1cc(C(=N)NC2CCC(CC3CCC(/N=C(\N)c4ccc(OCc5ccccc5)c(OC)c4)CC3)CC2)ccc1OCc1ccccc1` (stereo not given), the Ki' in assay [1] stood at 16 µM. The Ki in [2] was 2 µM. For the same molecule, the results for the inhibition in assay [3], in assay [4] and in assay [5] were 94%, 97% and 35%, respectively.
Consider `CN1CCN(CC/N=C(\N)c2ccc3[nH]ccc3c2)CC1`, for which the inhibition in assay [3] is 39%; in assay [4], 31%.
In the case of `COc1cc(C(N)=Nc2ccc(Oc3ccc(N=C(N)c4ccc(OCc5ccccc5)c(OC)c4)cc3)cc2)ccc1OCc1ccccc1`, the Ki in assay [2] is 2 µM.
On to `[H]/N=C(\N/C(=N/[H])NCCCCCCNC(=N)NC(=N)Nc1ccc(Cl)cc1)Nc1ccc(Cl)cc1` [CHLORHEXIDINE], for which the inhibitory constant (Ki) was 192 µM in [6] and 2 µM in assay [2].
In the case of `COc1cc(C(=N)NCCCCCCCCNC(=N)c2ccc(OCc3ccccc3)c(OC)c2)ccc1OCc1ccccc1`, the Ki in [2] came to 5 µM.
Regarding `N=C(NCCOCCOCCNC(=N)c1cnccn1)c1cnccn1`, the values for the inhibition in [3] and in [4] were 11% and less than 10%, respectively.
In turn, `N=C(NCCCCCCNC(=N)NC(=N)Nc1ccc(Cl)cc1)NC(=N)Nc1ccc(Cl)cc1` returned a Ki' in assay [7] of 210 µM.
For the molecule `O=C(Cc1cccc2ccccc12)NCCNC(=O)C1(NC(=O)C(=O)c2ccc([N+](=O)[O-])cc2)CCNCC1`, the Ki' in [1] stood at 8.5 µM. For the same molecule, in assay [2], the inhibition constant (Ki) is 6.2 µM.
In the case of `N=C(NC1CCC(CC2CCC(NC(=N)c3cccs3)CC2)CC1)c1cccs1` (stereo not given), the inhibition in assay [3] is 17%; in assay [4] it was 16%.
Take `COc1cc(C(=N)Nc2ccc(Oc3ccc(NC(=N)c4ccc(OCc5ccccc5)c(OC)c4)cc3)cc2)ccc1OCc1ccccc1`: the Ki' in assay [1] turned out to be 22 µM. The inhibition in [3] came out at 95%; in [4] it was 90%; in assay [8] it was 45%.
With `N=C(NCCc1cccnc1)c1cccs1`, the inhibition in assay [3] and in [4] was less than 10% each time.
As to `N=C(NC1CCC(CC2CCC(NC(=N)c3cnccn3)CC2)CC1)c1cnccn1` (stereo not given), the inhibition in [3] and in assay [4] was less than 10% throughout.
For `N=C(CCCCCCCC(=N)NCC#Cc1ccccc1)NCC#Cc1ccccc1`, the inhibition constant (Ki) in assay [9] was determined as 6 µM. The inhibition in [3] was 80%; in assay [4] it was 69%; in [8], 5%.
As to `N=C(NCCCCCCCCNC(=N)c1cccs1)c1cccs1`, the inhibition was 15% in [3] and less than 10% in assay [4].
The like results for `N=C(NCCc1cccnc1)c1sccc1Br` were, in that order, 14% and 15%.
Take `CN1CCN(CCC/N=C(\N)c2sccc2Br)CC1`: the inhibition in assay [3] and in assay [4] was less than 10% throughout.
For `COc1cc(C(=N)NCCCCCCCCN=C(N)c2ccc(OCc3ccccc3)c(OC)c2)ccc1OCc1ccccc1`, the Ki' in [1] was determined as 47 µM. In addition, the results for the inhibition in [3] and in assay [4] were 92% and 85%, respectively.
For `N=C(Nc1ccc(Oc2ccc(NC(=N)c3cccs3)cc2)cc1)c1cccs1`, the inhibition in assay [3] was determined as 11%; in assay [4], 12%.
Regarding `N=C(NCCOCCOCCNC(=N)c1cccs1)c1cccs1`, the inhibition in assay [3] was 14%; in assay [4], less than 10%.
On the same counts, the results for `CN1CCN(CCC/N=C(\N)c2cccs2)CC1` are less than 10% and less than 10%.

Values taken from ChEMBL document CHEMBL1145161, “Inhibitors of Trypanosoma cruzi trypanothione reductase revealed by virtual screening and parallel synthesis” (J Med Chem, 2005).
